Bioassay records: PubChem BioAssay, The Scripps Research Institute Molecular Screening Center
In the library only some 4.5% were active in any assay of this set; here they are far more common.
TAAR1 antagonist: antagonists of human TAAR1. Q96RJ0. CHO RD-HGA16 TAAR1, Fluo-8 calcium fluorescence, antagonist. inhibition, % at 3 µM. 360,000 compounds, 1.5% hits. AID 624466;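 active means inhibition above a per-plate cutoff, the mean inhibition of test compounds on that plate plus 3 SD, cut at about 49% in these data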;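 further: 0% = DMSO plus EC80 beta-PEA response and 100% = DMSO alone without agonist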
Target sequence (Q96RJ0 whole entry, looked up): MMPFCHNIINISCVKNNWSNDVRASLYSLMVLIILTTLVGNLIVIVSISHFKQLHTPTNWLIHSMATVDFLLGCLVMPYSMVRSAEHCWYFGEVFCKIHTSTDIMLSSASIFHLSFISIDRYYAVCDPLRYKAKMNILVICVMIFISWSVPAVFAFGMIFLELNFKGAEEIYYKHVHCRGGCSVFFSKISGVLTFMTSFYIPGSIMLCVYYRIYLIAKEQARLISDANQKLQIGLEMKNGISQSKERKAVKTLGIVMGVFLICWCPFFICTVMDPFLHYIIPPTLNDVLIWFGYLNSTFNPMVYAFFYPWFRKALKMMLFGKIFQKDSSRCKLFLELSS
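Test system: hTAAR1-expressing CHO RD-HGA16 cells, Gα16-coupled; Probe or stimulus: EC80 β-phenethylamine stimulus; Compound dosing: single nominal final test compound concentration of 3 µM; Timing: 140 s kinetic read after compound, 140 s after agonist; Signal: Fluo-8 calcium-sensitive fluorescence; Measure: % inhibition of agonist calcium response; Controls: DMSO and EC80 PEA controls.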
CHO parental Ca: signal in parental CHO cells, OX1R antagonist counter-screen. parental CHO-K1, ATP-induced calcium, Fluo-8 fluorescence. inhibition, % at 5.6 µM. 330,000 compounds, 0.63% hits;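 active means inhibition above that plate's mean sample inhibition plus 3 SD, cut at about 26% in these data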;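 further: 0% = ATP-challenged DMSO wells and 100% = DMSO wells without ATP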
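Assay system – parental CHO cells · Reagent – ATP stimulus · Detection – intracellular calcium via Fluo-8 no-wash fluorescent dye · Evaluation – percent inhibition of ATP-evoked calcium rise, normalized to controls · Controls – ATP wells versus no-ATP DMSO wells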
OX1R antag-1: OX1R (human) antagonism. O43613. OX1R-expressing cells, FRET antagonist read-out. inhibition, % at 6.6 µM. 330,000 compounds, 1.8% hits; in the data active means inhibition mostly above about 38%, no sharp cut-off; inactive means mostly below about 40%;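 further: 0% = agonist challenge alone and 100% = reference antagonist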
Target sequence (O43613 whole entry, looked up): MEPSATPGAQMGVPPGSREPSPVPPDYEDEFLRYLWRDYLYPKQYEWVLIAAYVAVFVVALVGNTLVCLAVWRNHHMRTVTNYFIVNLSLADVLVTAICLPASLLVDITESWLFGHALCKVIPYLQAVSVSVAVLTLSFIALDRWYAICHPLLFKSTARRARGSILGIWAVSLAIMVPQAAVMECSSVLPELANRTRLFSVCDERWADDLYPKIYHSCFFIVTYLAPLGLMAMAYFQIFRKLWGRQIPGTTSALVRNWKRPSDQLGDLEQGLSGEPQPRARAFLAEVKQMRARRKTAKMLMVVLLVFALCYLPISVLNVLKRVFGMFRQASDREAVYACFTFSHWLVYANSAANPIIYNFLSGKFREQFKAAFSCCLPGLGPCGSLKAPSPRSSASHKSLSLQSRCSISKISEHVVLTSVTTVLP
TAAR1 agonist: agonists of human TAAR1. Q96RJ0. CHO RD-HGA16 TAAR1, Fluo-8 calcium fluorescence; vehicle wells 0%, saturating PEA agonist 100%. activation, % at 3 µM. 360,000 compounds, 0.99% hits;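 active means activation above the mean activation of all test compounds in the run plus 3 SD, cut at about 38% in these data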
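test system = CHO RD-HGA16 cells carrying human TAAR1 plus Gα16 | schedule = 17-24 h seeding, 75 min 37 °C dye, 30 min RT | compound dosing = 3 µM single concentration | control set = DMSO and PEA EC100 | replicates = n 1 | signal = Fluo-8 fluorescence, 5 s baseline then 140 s kinetic read | measure = percent activation vs PEA EC100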
OX1R antag-2: blocks the human orexin 1 receptor; inhibition, % at 5 µM; 330,000 compounds, 0.43% hits; CHO/OX1R cells, Fluo-8 calcium fluorescence, orexin A; O43613; AID 434989;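 active means inhibition above its plate's threshold, mean inhibition of all tested compounds on the plate plus 3 SD, cut at about 37% in these data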;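 further: 0% = orexin A challenge wells and 100% = SB-334867-A antagonist wells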
GPR7 antag: blocks human GPR7 receptor signaling | P48145 | GPR7-expressing cells, fluorescence antagonist assay | inhibition, % at 4.4 µM | 290,000 compounds, 1.1% hits; in the data active means inhibition above about 16%, passing the limit was not always enough;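 further: cells stimulated with the agonist NPW; 0% = agonist with vehicle and 100% = vehicle without agonist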
nonsel antag count: nonselective antagonist in TAAR1 antagonist counter-screen; shares compounds with TAAR1 antagonist; AID 651780; 2,400 compounds, 77% hits; inhibition, % at 3 µM; counterscreen cell line, calcium fluorescence, antagonist mode; in the data active means inhibition above about 22%;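 further: CHO-Ga16 host cells stimulated with ATP at an EC80 level; 0% = agonist EC80 plus vehicle and 100% = vehicle without agonist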
TAAR1 ant conf: human TAAR1 antagonism, confirmed; shares compounds with TAAR1 antagonist; TAAR1-expressing cells, fluorescence antagonist read-out; inhibition, % at 3 µM; 2,400 compounds, 40% hits; in the data active means inhibition above about 49%;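 further: CHO-Ga16 host cells challenged with agonist PEA near its EC80; 0% = agonist at EC80 plus vehicle and 100% = vehicle with no agonist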
Ga16 nonsel ag: nonselective Ga16 agonist in TAAR1 antagonist counter-screen; 2,400 compounds, 18% hits; AID 651953; activation, % at 3 µM; Ga16-expressing cells, calcium fluorescence, agonist counterscreen; shares compounds with TAAR1 antagonist; in the data active means activation above about 12%;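 further: 0% = vehicle wells and 100% = saturating stimulus response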
TAAR1 ag count: TAAR1 agonism, antagonist counter-screen; shares compounds with TAAR1 antagonist; hTAAR1 cell line, fluorescence activation, agonist mode; activation, % at 3 µM; 2,400 compounds, 2% hits; in the data active means activation above about 37%;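 further: CHO cells stably expressing TAAR1 with calcium dye readout; 0% = DMSO vehicle and 100% = full agonist response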
Numbers without * were called inactive; x = no result given.

SMILES | TAAR1 antagonist | CHO parental Ca | OX1R antag-1 | TAAR1 agonist | OX1R antag-2 | GPR7 antag | nonsel antag count | TAAR1 ant conf | Ga16 nonsel ag | TAAR1 ag count
CCN(CC)C(=N)/C(C#N)=N/Nc1ccc(C)cc1 | -17 | -7 | 8 | 1 | -18 | -3 | x | x | x | x
O=C(N/N=C/c1sc(=O)n(Cc2ccc(Br)cc2)c1Cl)c1ccco1 | 81* | -7 | 16 | 27 | -6 | 10 | 39* | 77* | 17* | 27
COc1ccccc1CN(C)C(=O)c1ccc(S(=O)(=O)Nc2c(C)n(C)n(-c3ccccc3)c2=O)cc1 | 50* | -27 | 4 | 8 | -37 | x | 20 | 36 | 5 | 4
CCCCN1C(=O)c2ccc(C(=O)Nc3cccc(C)c3C)cc2C1=O | -8 | 0 | -4 | 9 | -3 | -2 | x | x | x | x
Cc1nnsc1C(=O)Nc1ccc(S(=O)(=O)N2CCCC(C)C2)cc1 (stereo not drawn) | -12 | 14 | 9 | 11 | 0 | -7 | x | x | x | x
COc1ccc(Cc2nnc(N/N=C/c3ccc(C)o3)[nH]c2=O)cc1 | -6 | -1 | 16 | 4 | 0 | -16 | x | x | x | x
O=C(O)CCC(=O)c1ccc2c(c1)OCCO2 | 4 | -2 | 4 | -1 | -8 | -5 | x | x | x | x
COc1ccc(S(=O)(=O)N(CC(=O)N/N=C/c2cccs2)c2ccc(C)cc2)cc1OC | 40 | -10 | 53 | 11 | -6 | -2 | x | x | x | x
COC(=O)[C@]12CCCCC=C1N(Cc1ccc3c(c1)OCO3)C(=O)[C@H](CC(=O)N1CCSCC1)C2 | 67* | x | x | 12 | x | x | 26* | 48 | 9 | 14
COc1ccc(O)c(/C=N/NC(=S)NCCc2ccccc2)c1 | 54* | 0 | 20 | 22 | -17 | -21 | 27* | 57* | 15* | 44*
CCN(CC)C(=O)[C@H]1C[C@@H]2[C@H](C[C@@H](c3ccccc3)[C@H]1C)N(c1ccc(F)cc1)C(=O)N2CCCOc1ccccc1 | 69* | x | x | 4 | x | x | 30* | 58* | 5 | 5
CC(C)C[C@H]1CN=C(Nc2ccccc2)N1CC1CCCC1 | -8 | -16 | 23 | 7 | -11 | 13 | x | x | x | x
Cc1ccc2[nH]c3c(NCCN4CCOCC4)ncnc3c2c1 | -4 | x | x | 6 | x | 4 | x | x | x | x
Cn1c(-c2c(N)n(CCCc3ccccc3)c3nc4ccccc4nc23)nc2ccccc21 | x | x | x | x | x | -3 | x | x | x | x
Clc1ccc(CN2CCN(c3ncccn3)CC2)c(Cl)c1 | -8 | -15 | 4 | 4 | -17 | -8 | x | x | x | x
COc1ccc(CCNCCC(c2ccccc2)c2ccccc2)cc1OC | 0 | x | x | 13 | x | x | x | x | x | x
COc1ccccc1-c1nc(S(=O)(=O)c2ccccc2)c(N2CCOCC2)o1 | -13 | -25 | 27 | 3 | -25 | -5 | x | x | x | x
O=C(CCN1C(=O)/C(=C/c2ccc3c(c2)OCO3)SC1=S)Nc1cccc(C(=O)O)c1 | -12 | 4 | 10 | 1 | -5 | -4 | x | x | x | x
CC(=O)c1ccc(-c2cccc(-c3nc4ccccn4c3NC3CCCCC3)c2)cc1 | 59* | -23 | 42 | 12 | -18 | x | 23* | 46 | 4 | 6
CCC(C)Sc1cc(-c2nc3ccccn3c2NC2CCCCC2)ccc1OC (stereo not drawn) | 79* | 15 | 39 | 4 | 15 | x | 42* | 63* | 8 | 13
Cc1ccc(C)c2[nH]c(=O)c(CCNC(=O)c3cc4ccccc4o3)cc12 | 49* | -22 | 18 | 6 | -30 | -5 | 24* | 25 | 7 | 3
CC(C)OC(=O)c1ccc(NC(=O)c2cncc(Br)c2)cc1 | 65* | -13 | 25 | 20 | -34 | -1 | 27* | 44 | 16* | 15
O=C(COC(=O)Cn1cc(C(F)(F)F)ccc1=O)Nc1ccc(Br)cc1F | -30 | x | x | 1 | x | x | x | x | x | x
Cc1cc([N+](=O)[O-])cc2c1-c1ncccc1C2=Nc1ccccc1 | 7 | -6 | 6 | 0 | -22 | -1 | x | x | x | x
NC(=NCc1ccccc1)c1cccc([N+](=O)[O-])c1 | 9 | -12 | 31 | -1 | -14 | -10 | x | x | x | x
SMILES | TAAR1 antagonist | CHO parental Ca | OX1R antag-1 | TAAR1 agonist | OX1R antag-2 | GPR7 antag | nonsel antag count | TAAR1 ant conf | Ga16 nonsel ag | TAAR1 ag count
O=C(NCC1CCCO1)C(c1cccnc1)N(C(=O)Cc1cccs1)c1ccccc1 (stereo not drawn) | 54* | -18 | 18 | 24 | -31 | -9 | 21 | 47 | 10 | 10
COc1ccc(S(=O)(=O)N2CCOC2CNC(=O)C(=O)NCCc2ccccc2OC)cc1C (stereo not drawn) | 3 | -15 | 25 | 13 | -10 | 2 | x | x | x | x
CC(C)(C)CNc1cc(N2CCCC2)ccc1[N+](=O)[O-] | x | -14 | 9 | x | -14 | -7 | x | x | x | x
Cc1nnsc1S(=O)c1ccc(Cl)cc1 (stereo not drawn) | -19 | -2 | -6 | 2 | 2 | -17 | x | x | x | x
CC(C)C(=O)NC(=S)Nc1ccccc1N1CCN(C(=O)c2ccc(Cl)cc2)CC1 | 81* | -25 | 2 | 17 | -30 | -14 | 38* | 58* | 14* | 15
COCCn1c(SCC(=O)Nc2ccccc2OC)nc2c(oc3ccccc32)c1=O | 52* | -29 | 13 | 0 | -41 | 1 | 21 | 33 | 2 | 0
COc1ccc(CNC(=O)c2cc(C3CC3)nc3c2cnn3C(C)C)cc1 | 50* | -9 | 5 | 5 | -33 | x | 12 | 22 | 3 | -1
Cc1ccc(N2CCN(C(=O)C3CCCN(c4ncnc5c4nc4n5CCCCC4)C3)CC2)c(C)c1 (stereo not drawn) | -8 | -32 | 11 | 7 | -15 | -3 | x | x | x | x
CCOC(=O)c1ccccc1NC(=O)COC(=O)c1cc([N+](=O)[O-])ccc1N1CCOCC1 | 59* | -9 | 43 | 1 | -12 | x | 27* | 30 | 7 | 3
